These results are taken from ChEMBL document CHEMBL4004799, “Octaminomycins A and B, Cyclic Octadepsipeptides Active against Plasmodium falciparum” (J Nat Prod, 2017).

Molecules are shown by their SMILES. Activity calls are given as the source filed them. The rule behind the calls is not given here. Where a SMILES comes first, the peptide text is derived from it. Bridges are numbered along the chain shown (N, C = ends). [ ]: non-standard residue; d: D form. The star is where a group is joined. NMeY = CN[C@@H](Cc1ccc(O)cc1)C(=O)O; Propionyl = CCC(=O)* Some results are limits rather than exact numbers.

For assay [1], the system named is Candida albicans. Description: Antimicrobial activity against Candida albicans JCM1542 up to 30 uM after 24 hrs by broth microdilution assay. In kind it is functional. Background: In broth dilution the organism is exposed to a series of concentrations in liquid medium.
The subject of assay [2] is NRK. Description: Cytotoxicity against rat NRK cells infected with temperature-sensitive mutant of Rous sarcoma virus after 48 hrs by WST-8 assay. In kind it is cell-based. The method, boiled down:
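Rat kidney cells infected with ts25 (T-class Rous sarcoma virus Prague mutant) grown at permissive 32 °C in MEM + 10% calf serum; […] cells/well seeded, compounds applied 48 h; WST-8 (1/10 volume) added for 1 h, growth read as absorbance at 450 nm.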

Assay [3] relates to HeLa. Description: Cytotoxicity against human HeLa cells after 48 hrs by WST-8 assay. In kind it is cell-based.
Assay [4] has as its system HL-60. Kind of assay: Cytotoxicity against human HL60 cells after 48 hrs by WST-8 assay. In kind it is cell-based. To be noted: HL-60, 48 h. The method, boiled down: (§1)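 Cells were seeded in 96-well plates and exposed to compounds for 48 h. HL-60 cells were grown at 37 °C in RPMI-1640 with 10% FBS. tsFT210 cells, a mouse FM3A cdc2 temperature-sensitive mutant, were grown at 32 °C in RPMI-1640 with 5% calf serum. WST-8 was added at 1/10 volume for 1 h, and growth was read as absorbance at 450 nm.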

In assay [5] the test system is Aspergillus fumigatus. Description: Antimicrobial activity against Aspergillus fumigatus Af293 up to 30 uM after 48 hrs by broth microdilution assay. In kind it is functional.
The test system of assay [6] is Staphylococcus aureus. Kind of assay: Antimicrobial activity against Staphylococcus aureus 209 up to 30 uM after 24 hrs by broth microdilution assay. In kind it is functional.
For assay [7], the system named is Plasmodium falciparum. Description: Antimalarial activity against chloroquine-resistant Plasmodium falciparum Dd2. In kind it is functional. The method, boiled down:
(§2)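 P. falciparum strains maintained at 37 °C under 5.0% CO2 in human erythrocytes (3% hematocrit), RPMI1640 with 10% human plasma; assay run per an earlier published method; IC50 in μM.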

Assay [8] is described as follows: Cytotoxicity against temperature-sensitive mouse FT210 cells after 48 hrs by WST-8 assay. In kind it is cell-based. Conditions: FT210, 48 h. The procedure, abridged: as §1
A general note: Formazan colour is commonly taken as a measure of viable cells.

In assay [9] the test system is Pyricularia oryzae. Kind of assay: Antimicrobial activity against Pyricularia oryzae kita-1 up to 30 uM after 48 hrs by broth microdilution assay. In kind it is functional.
The test system of assay [10] is Escherichia coli. Kind of assay: Antimicrobial activity against Escherichia coli HO141 up to 30 uM after 24 hrs by broth microdilution assay. In kind it is functional.
In assay [11] the test system is Plasmodium falciparum. Description: Antimalarial activity against chloroquine-resistant Plasmodium falciparum K1. In kind it is functional. The method, boiled down:
as §2

The subject of assay [12] is Plasmodium falciparum. Kind of assay: Antimalarial activity against chloroquine-sensitive Plasmodium falciparum 3D7. In kind it is functional. The procedure, abridged:
as §2

One may read the IC50 as the concentration that inhibits the measured activity by half. For `CC(=O)N[C@@H]1C(=O)N[C@@H](Cc2ccccc2)C(=O)N[C@H](CC(C)C)C(=O)N[C@@H](C(C)C)C(=O)N2CCC[C@H]2C(=O)N[C@@H](CC(C)C)C(=O)N(C)[C@@H](Cc2ccc(O)cc2)C(=O)N2CCC[C@H]2C(=O)O[C@@H]1C` (Ac-TF[dL]VPL[NMeY]P; ester 1-C), the result in [1], in assay [5], in [6], in assay [9] and in assay [10] was inactive. The IC50 was more than 30000 nM in assay [2]; more than 30000 nM in [3]; more than 30000 nM in [4]; 1100 nM in [7]; more than 30000 nM in [8]; 830 nM in assay [11]. The compound further yielded an IC50 in [12] of 1500 nM.

`CCC(=O)N[C@@H]1C(=O)N[C@@H](Cc2ccccc2)C(=O)N[C@H](CC(C)C)C(=O)N[C@@H](C(C)C)C(=O)N2CCC[C@H]2C(=O)N[C@@H](CC(C)C)C(=O)N(C)[C@@H](Cc2ccc(O)cc2)C(=O)N2CCC[C@H]2C(=O)O[C@@H]1C` (Propionyl-TF[dL]VPL[NMeY]P; ester 1-C): the result in assay [1], in assay [5], in assay [6], in [9] and in assay [10] was inactive. Also, the IC50 was more than 30000 nM in assay [2]; more than 30000 nM in assay [3]; more than 30000 nM in [4]; 1600 nM in [7]; more than 30000 nM in assay [8]; 1300 nM in assay [11]. In addition, in [12], inhibition was half-maximal at 1500 nM (IC50).
